≈ marks a conversion by molar mass, not a printed value. Calls of active or inactive are those of the source. The rule behind the calls is not given here.
Columns and labels:
Staphylococcus aureus = assay: Antibacterial activity against penicillin G-resistant Staphylococcus aureus HH 127 after overnight incubation by twofold agar dilution method; type: functional
Method in brief: (§1)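 MIC (ug/ml) determined by twofold agar dilution on Trypticase soy agar buffered to pH 6.0.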

Klebsiella pneumoniae = assay: Antibacterial activity against Klebsiella pneumoniae 4200 after overnight incubation by twofold agar dilution method; type: functional
Method in brief: (§2)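 Twofold agar dilution on Trypticase soy agar buffered to pH 6.0. MIC recorded in ug/ml.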

Salmonella paratyphi = assay: Antibacterial activity against Salmonella paratyphi ATCC 12176 after overnight incubation by twofold agar dilution method; type: functional, Salmonella enterica subsp. enterica serovar Paratyphi A; conditions: Salmonella enterica; method in brief: as §1
Enterococcus faecalis = assay: Antibacterial activity against Streptococcus faecalis after overnight incubation by twofold agar dilution method; type: functional; method in brief: as §2
Escherichia coli [1] = assay: Antibacterial activity against Escherichia coli 12140 infected in sc dosed mouse assessed as mouse survival after 3 days; type: functional; conditions: Escherichia coli, 12140, sc, 72 h; read-out: PD50
Method in brief: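 Mice infected ip with approximately 2 X 10 organisms per mouse of E. coli 12140 culture diluted in 5% hog gastric mucin (uniformly lethal). Fourfold dilutions dosed sc in equally divided portions at 1 and 5 h postinfection; five groups of ten mice each. Survivors observed for 3 days. PD50 = total dose (mg/kg) protecting 50% of mice, calculated by Litchfield and Wilcoxon method.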

Klebsiella aerogenes = assay: Antibacterial activity against Enterobacter aerogenes ATCC 13048 after overnight incubation by twofold agar dilution method; type: functional; method in brief: as §2
Shigella flexneri = assay: Antibacterial activity against Shigella paradysenteriae HH 117 after overnight incubation by twofold agar dilution method; type: functional; method in brief: as §1
Escherichia coli [2] = assay: Antibacterial activity against Escherichia coli 12140 after overnight incubation by twofold agar dilution method; type: functional; method in brief: as §2
Pseudomonas aeruginosa = assay: Antibacterial activity against Pseudomonas aeruginosa after overnight incubation by twofold agar dilution method; type: functional, organism-based; method in brief: as §2

Structure (SMILES) | MIC (Staphylococcus aureus) [µg/mL] | MIC (Klebsiella pneumoniae) [µg/mL] | MIC (Salmonella paratyphi) [µg/mL] | MIC (Enterococcus faecalis) [µg/mL] | ED50 (Escherichia coli [1]) [mg/kg] | MIC (Klebsiella aerogenes) [µg/mL] | MIC (Shigella flexneri) [µg/mL] | MIC (Escherichia coli [2]) [µg/mL] | Activity (Pseudomonas aeruginosa)
Cc1nnc(SCC2=C(C(=O)[O-])N3C(=O)[C@@H](NC(=O)C[S+]([O-])CC(F)(F)F)[C@H]3SC2)s1.[Na+] (stereo not given in full) | 0.8 | 3.1 | 1.6 | > 13 | 6 | 6.3 | 0.8 | 3.1 | inactive
CC(=O)OCC1=C(C(=O)[O-])N2C(=O)[C@@H](NC(=O)CSCC#N)[C@H]2SC1.[Na+] | 0.2 | 1.6 | 1.6 | > 13 | > 200 | > 200 | 6.3 | 6.3 | inactive
CC(=O)OCC1=C(C(=O)[O-])N2C(=O)[C@@H](NC(=O)C[S+]([O-])CC#N)[C@H]2SC1.[Na+] (stereo not given in full) | 1.6 | 6.3 | 3.1 | > 13 | 21 | 25 | 6.3 | 12.5 | inactive
CC(=O)OCC1=C(C(=O)[O-])N2C(=O)[C@@H](NC(=O)CSCC(F)(F)F)[C@H]2SC1.[Na+] | 0.4 | 3.1 | 6.3 | > 13 | 184 | 50 | 6.3 | 6.3 | inactive
Cn1nnnc1SCC1=C(C(=O)[O-])N2C(=O)[C@@H](NC(=O)C[S+]([O-])CC#N)[C@H]2SC1.[Na+] (stereo not given in full) | 1.6 | 1.6 | 0.8 | > 13 | 10 | 12.5 | 1.6 | 1.6 | inactive
CC(=O)OCC1=C(C(=O)[O-])N2C(=O)[C@@H](NC(=O)CS(=O)(=O)CC(F)(F)F)[C@H]2SC1.[Na+] | 3.1 | 6.3 | 3.1 | > 13 | 100 | 50 | 12.5 | 25 | inactive
Cc1nnc(SCC2=C(C(=O)O)N3C(=O)[C@@H](NC(=O)Cn4cnnn4)[C@H]3SC2)s1 [CEFAZOLIN] | 0.4 (≈ 0.88 µM) | 0.8 (≈ 1.76 µM) | 0.8 (≈ 1.76 µM) | > 13 | 6 | 1.6 (≈ 3.52 µM) | 0.4 (≈ 0.88 µM) | 0.8 (≈ 1.76 µM) | inactive
Cc1nnc(SCC2=C(C(=O)[O-])N3C(=O)[C@@H](NC(=O)CSCC#N)[C@H]3SC2)s1.[Na+] | 0.2 | 1.6 | 1.6 | > 13 | 14 | > 200 | 1.6 | 1.6 | inactive
Cn1nnnc1SCC1=C(C(=O)[O-])N2C(=O)[C@@H](NC(=O)CSCC(F)(F)F)[C@H]2SC1.[Na+] | 0.2 | 3.1 | 0.8 | > 13 | 11 | 6.3 | 0.4 | 1.6 | inactive
Cn1nnnc1SCC1=C(C(=O)O)N2C(=O)[C@@H](NC(=O)CSC(F)(F)F)[C@H]2SC1 [CEFAZAFLUR] | 0.4 (≈ 0.85 µM) | 0.8 (≈ 1.7 µM) | 0.4 (≈ 0.85 µM) | > 13 | 2 | 1.6 (≈ 3.4 µM) | 0.2 (≈ 0.425 µM) | 0.4 (≈ 0.85 µM) | inactive
Cc1nnc(SCC2=C(C(=O)[O-])N3C(=O)[C@@H](NC(=O)CSCC(F)(F)F)[C@H]3SC2)s1.[Na+] | 0.2 | 6.3 | 6.3 | > 13 | 33 | 25 | 1.6 | 6.3 | inactive
CC(=O)OCC1=C(C(=O)[O-])N2C(=O)[C@@H](NC(=O)C[S+]([O-])CC(F)(F)F)[C@H]2SC1.[Na+] (stereo not given in full) | 0.8 | 3.1 | 1.6 | > 13 | 25 | 6.3 | 3.1 | 6.3 | inactive
CC(=O)OCC1=C(C(=O)O)N2C(=O)[C@@H](NC(=O)Cc3cccs3)[C@H]2SC1 [CEPHALOTHIN] | 0.2 (≈ 0.504 µM) | 3.1 (≈ 7.82 µM) | 1.6 (≈ 4.04 µM) | > 13 | 50 | 50 (≈ 126 µM) | 6.3 (≈ 15.9 µM) | 3.1 (≈ 7.82 µM) | inactive
Cc1nnc(SCC2=C(C(=O)[O-])N3C(=O)[C@@H](NC(=O)CS(=O)(=O)CC(F)(F)F)[C@H]3SC2)s1.[Na+] | 1.6 | 6.3 | 6.3 | > 13 | 35 | 12.5 | 6.3 | 6.3 | inactive
Cn1nnnc1SCC1=C(C(=O)[O-])N2C(=O)[C@@H](NC(=O)C[S+]([O-])CC(F)(F)F)[C@H]2SC1.[Na+] (stereo not given in full) | 1.6 | 0.4 | 1.6 | > 13 | 1.5 | 6.3 | 0.4 | 0.8 | inactive
CC(=O)OCC1=C(C(=O)O)N2C(=O)[C@@H](NC(=O)CC#N)[C@H]2SC1 [CEPHACETRILE] | 0.4 (≈ 1.18 µM) | 3.1 (≈ 9.14 µM) | 3.1 (≈ 9.14 µM) | > 13 | 25 | 6.3 (≈ 18.6 µM) | 3.1 (≈ 9.14 µM) | 6.3 (≈ 18.6 µM) | inactive
Cn1nnnc1SCC1=C(C(=O)[O-])N2C(=O)[C@@H](NC(=O)CSCC#N)[C@H]2SC1.[Na+] | 0.4 | 1.6 | 0.4 | > 13 | 11 | 12.5 | 0.8 | 0.8 | inactive
Cc1nnc(SCC2=C(C(=O)[O-])N3C(=O)[C@@H](NC(=O)C[S+]([O-])CC#N)[C@H]3SC2)s1.[Na+] (stereo not given in full) | 0.8 | 1.6 | 0.8 | > 13 | 22 | 6.3 | 0.8 | 3.1 | inactive
Cc1nnc(SCC2=C(C(=O)O)N3C(=O)[C@@H](NC(=O)CS(=O)(=O)CC#N)[C@H]3SC2)s1 | 1.6 (≈ 3.27 µM) | 6.3 (≈ 12.9 µM) | 6.3 (≈ 12.9 µM) | > 13 | 15 | 12.5 (≈ 25.5 µM) | 3.1 (≈ 6.33 µM) | 6.3 (≈ 12.9 µM) | inactive
CC(=O)OCC1=C(C(=O)O)N2C(=O)[C@@H](NC(=O)CS(=O)(=O)CC#N)[C@H]2SC1 | 1.6 (≈ 3.83 µM) | 25 (≈ 59.9 µM) | 3.1 (≈ 7.43 µM) | > 13 | 35 | 50 (≈ 120 µM) | 6.3 (≈ 15.1 µM) | 6.3 (≈ 15.1 µM) | inactive

Reference: ChEMBL document CHEMBL3244150, “Semisynthetic cephalosporins. Synthesis and structure-activity relationships of analogues with 7-acyl groups derived from 2-(cyanomethylthio)acetic acid or 2-[(2,2,2-trifluoroethyl)thio]acetic acid and their sulfoxides and sulfones” (1977)
